# Test results: ChEMBL document CHEMBL1821725, “Synthesis and biological evaluation of 2',4'- and 3',4'-bridged nucleoside analogues” (Bioorg Med Chem, 2011)
# The source made the active and inactive calls. The rule behind the calls is not given here.
# What was measured:
# [1] = tested on: Human immunodeficiency virus; experiment: Antiviral activity against HIV; format: functional; conditions: Human immunodeficiency virus 1; read-out: ED50 (the source's name)
# [2] = tested on: Human immunodeficiency virus 1; experiment: Antiviral activity against HIV1 HxB2 infected in human TZM-bl cells assessed as inhibition of virus neutralization after 48 hrs by luciferase assay; format: functional, organism-based; conditions: Human immunodeficiency virus 1, HxB2, TZM-bl
# Outline: (§1)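 Single-round HIV-1 pseudoviruses made in 293T cells and titrated on TZM-bl cells. Virus giving ~1 × 10^6 RLU incubated 1 h at 37 °C with serially diluted samples. TZM-bl cells then plated at 1 × 10^5 per well for 48 h. Read-out: luciferase in cell lysate. IC50 = 50% neutralization. Highest concentration tested 100 μM.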
# [3] = tested on: Human immunodeficiency virus 1; experiment: Antiviral activity against HIV1 SF162 infected in human TZM-bl cells assessed as inhibition of virus neutralization after 48 hrs by luciferase assay; format: functional, organism-based; outline: as §1
# [4] = Cytotoxicity against human MT4 cells; format: cell-based
# [5] = tested on: Human immunodeficiency virus 1; experiment: Antiviral activity against HIV1 LAI; format: functional, organism-based; conditions: Human immunodeficiency virus 1, LAI
# Escherichia coli [6] = experiment: Antibacterial activity against Escherichia coli MG1655 after 24 hrs by micro-broth dilution method; format: functional; conditions: K-12 substr. MG1655, 24 h
# Outline: (§2)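 CLSI broth microdilution. Compounds serially diluted in cation-adjusted Mueller Hinton broth. Inoculum from fresh overnight MHA plate scrape, adjusted to 1 × 10^7 CFU/ml, 5 μL added per well. Incubated at 37 °C for 24 h. MIC = lowest concentration with no visible growth; median of at least three independent replicates. Highest concentration tested 64 μM.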
# Staphylococcus aureus [7] = experiment: Antibacterial activity against Staphylococcus aureus 8325 after 24 hrs by micro-broth dilution method; format: functional; conditions: NCTC 8325, 24 h; outline: as §2
# CCRF-CEM [8] = experiment: Cytotoxicity against human CCRF-CEM cells at 10 uM after 72 hrs by MTT assay; format: functional, cell-based
# Outline: (§3)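 Raji and CCRF-CEM cells incubated with compounds for 72 h. Viability read by MTT reduction to formazan, optical density at 570 nm. Data analysed by one-way ANOVA. IC50 taken as concentration giving 50% growth inhibition. Highest concentration tested 10 μM.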
# Raji [9] = experiment: Cytotoxicity against human Raji cells at 10 uM after 72 hrs by MTT assay; format: functional, cell-based; outline: as §3
# Staphylococcus aureus [10] = experiment: Antibacterial activity against Staphylococcus aureus 8325 at 64 uM after 24 hrs by micro-broth dilution method; format: functional; conditions: NCTC 8325; outline: as §2
# Escherichia coli [11] = experiment: Antibacterial activity against Escherichia coli MG1655 at 64 uM after 24 hrs by micro-broth dilution method; format: functional; conditions: K-12 substr. MG1655; outline: as §2
# CCRF-CEM [12] = experiment: Cytotoxicity against human CCRF-CEM cells after 72 hrs by MTT assay; format: functional, cell-based; outline: as §3
# Raji [13] = experiment: Cytotoxicity against human Raji cells after 72 hrs by MTT assay; format: functional, cell-based; outline: as §3
# [14] = tested on: Human immunodeficiency virus 1; experiment: Antiviral activity against HIV1 SF162 infected in human TZM-bl cells assessed as inhibition of virus neutralization at 100 uM after 48 hrs by luciferase assay; format: functional, organism-based; outline: as §1
# [15] = tested on: Human immunodeficiency virus 1; experiment: Antiviral activity against HIV1 HxB2 infected in human TZM-bl cells assessed as inhibition of virus neutralization at 100 uM after 48 hrs by luciferase assay; format: functional, organism-based; outline: as §1
# [16] = Cytotoxicity against human TZM-bl cells at 33 uM after 48 hrs; format: cell-based
# [17] = Human immunodeficiency virus 1, SF162, TZM-bl, 48 h, read-out: IC50
SMILES,IC50 [2] [µM],"IC50 [3, 17] [µM]",growth inhibition (GI) (CCRF-CEM [8]),growth inhibition (GI) (Raji [9]),inhibition (Staphylococcus aureus [10]),inhibition (Escherichia coli [11]),also measured
Cc1cn([C@H]2C[C@H](N=[N+]=[N-])[C@@H](CO)O2)c(=O)[nH]c1=O [ZIDOVUDINE],0.037,0.078,–,–,–,–,EC50 [1]: 0.001 µM
Cc1cn([C@@H]2O[C@@]3(CO)COC[C@H]3[C@H]2O)c(=O)[nH]c1=O,–,–,–,–,–,–,CC50 [4]: 0.54 µg/mL
"Cc1cn([C@@H]2C=CC3(CO)C[C@@H]23)c(=O)[nH]c1=O (single isomer, unassigned)",–,–,–,–,–,–,EC50 [5]: 28.8 µM
Cc1cn([C@H]2C[C@@H]3COC[C@]3(CO)O2)c(=O)[nH]c1=O,–,–,–,–,–,–,CC50 [4]: 0.54 µg/mL
CN(Cc1ccccc1)c1nc(Cl)nc2c1ncn2[C@@H]1O[C@@]2(CO)CO[C@@H]1[C@@H]2O,24.9,27.9,inactive,inactive,–,–,MIC (Escherichia coli [6]): 16 µM; MIC (Staphylococcus aureus [7]): 8 µM
CCCCNc1nc(N)c2ncn([C@@H]3O[C@@]4(CO)CO[C@@H]3[C@@H]4OCc3ccccc3)c2n1,28,68,inactive,inactive,inactive,inactive,–
OC[C@@]12CO[C@@H]([C@H](n3cnc4c(NCc5ccccc5)nc(Cl)nc43)O1)[C@@H]2OCc1ccccc1,2.4,7,inactive,inactive,inactive,inactive,–
Nc1nc(Cl)nc2c1ncn2[C@H]1C[C@H](O)[C@@H](CO)O1 [CLADRIBINE],–,–,–,–,–,–,IC50 (CCRF-CEM [12]): 0.0005 µM; IC50 (Raji [13]): 0.009 µM
O=C(c1ccccc1)N(C(=O)c1ccccc1)c1nc(N(C(=O)c2ccccc2)C(=O)c2ccccc2)c2ncn([C@@H]3O[C@@]4(CO)CO[C@@H]3[C@@H]4OCc3ccccc3)c2n1,–,–,–,–,inactive,inactive,IC50 (CCRF-CEM [12]): 0.36 µM; inhibition [14]: inactive; inhibition [15]: inactive; IC50 (Raji [13]): 0.25 µM
Cc1cn([C@@H]2O[C@@]3(CO)CO[C@H]3[C@H]2O)c(=O)[nH]c1=O,–,–,–,–,–,–,EC50 [1]: 0.14 µM
C=CCc1nc(/C=C/C)c2ncn([C@@H]3O[C@@]4(CO)CO[C@@H]3[C@@H]4OCc3ccccc3)c2n1,2.4,–,–,–,inactive,inactive,Activity [16]: Toxic; IC50 ([3]; tzm-bl): Not Active; IC50 (CCRF-CEM [12]): 7.6 µM; IC50 (Raji [13]): 5.8 µM
CCNc1nc(N)c2ncn([C@@H]3O[C@@]4(CO)CO[C@@H]3[C@@H]4OCc3ccccc3)c2n1,–,60,inactive,inactive,inactive,inactive,inhibition [15]: inactive
